From PubChem
KCNQ1 inh: inhibitors of human KCNQ1 channel, primary screen, cell-based, thallium flux, high-throughput; Potassium voltage-gated channel subfamily KQT member 1 (Homo sapiens), P51787; CHO-K1 KCNQ1, FluxOR thallium flux fluorescence; hits give high values; B-score at 10 µM; 310,000 compounds, 1.3% hits; AID 2642, 2010;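 active = compounds whose thallium flux B-score, printed positive for inhibition, exceeds three library SD while starting fluorescence stays within three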;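 also: channel opened by potassium depolarization with thallium stimulus after 20 min compound exposure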
KCNK3 inh: human KCNK3 channel inhibitors, primary screen, CHO cells, FluxOR thallium flux, B-score; Potassium channel subfamily K member 3 (Homo sapiens), O14649; FluxOR fluorescence; hits give low values; B-score at 10 µM; 340,000 compounds, 0.84% hits; AID 602410, 2012;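 active = B-score under library mean minus 4 SD, starting fluorescence ratio at most library mean plus 5 SD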;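 also: more negative B-score means stronger inhibition of thallium flux through KCNK3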
Target sequence (O14649 whole entry, looked up): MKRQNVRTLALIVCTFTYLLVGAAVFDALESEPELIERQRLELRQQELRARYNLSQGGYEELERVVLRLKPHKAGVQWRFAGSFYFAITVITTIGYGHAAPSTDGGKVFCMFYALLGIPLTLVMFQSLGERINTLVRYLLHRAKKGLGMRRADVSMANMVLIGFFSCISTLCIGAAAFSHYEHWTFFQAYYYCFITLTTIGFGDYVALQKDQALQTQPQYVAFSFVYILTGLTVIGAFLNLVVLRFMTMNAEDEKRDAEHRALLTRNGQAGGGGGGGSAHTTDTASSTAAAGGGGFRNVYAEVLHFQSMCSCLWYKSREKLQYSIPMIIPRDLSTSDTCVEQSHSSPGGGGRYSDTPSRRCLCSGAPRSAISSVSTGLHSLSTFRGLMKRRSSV
hERG protect: hERG rescue from dofetilide block, primary screen, cell-based, CHO-hERG, FluxOR thallium flux, dofetilide IC70; Voltage-gated inwardly rectifying potassium channel KCNH2 (Homo sapiens), Q12809; dofetilide IC70 present; activation (rescue from dofetilide block), less the hit threshold, % at 10 µM; 310,000 compounds, 0.51% hits;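 active = activation above the mean of controls blocked by dofetilide plus 5 SD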;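 also: thallium influx through hERG after potassium depolarization seen as dye fluorescence rise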
KCNQ1 pot: potentiators or activators of KCNQ1 channel, primary screen, cell-based, thallium flux, high-throughput; AID 2648, 2010; Potassium voltage-gated channel subfamily KQT member 1 (Homo sapiens), P51787; CHO-K1 KCNQ1, thallium flux FluxOR fluorescence; hits give high values; 310,000 compounds, 0.35% hits; B-score at 10 µM;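 active = fluorescence ratio B-score, a plate-corrected score, at least three library SD, with initial intensity B-score within 5 SD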
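System: CHO-K1 cells stably expressing KCNQ1 / Medium: assay buffer for compound exposure, DMSO matched across wells / Reagent: thallium- and potassium-containing depolarizing buffer / Compound: one concentration, matched DMSO / Incubation: 20 min compound pretreatment at room temperature / Measured by: kinetic FluxOR fluorescence, 10 s baseline plus 110 s post-stimulus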
Kir21 block: inhibitors of mouse Kir2.1 inward-rectifier potassium channel; HEK293-Kir2.1, FluxOR thallium flux fluorescence; hits give low values; B-score at 10 µM; 310,000 compounds, 0.85% hits;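 active = fluorescence ratio B-score at or below minus 3 SD of library scores, with starting-brightness B-score within 2 SD, cut at about -4.2 in these data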;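 also: channel flux triggered by added potassium and thallium sulfate stimulus; B-score of peak minus minimum fluorescence over baseline after thallium stimulus; more negative B-score means stronger Kir2.1 block with less thallium influx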
KCNK9 block: KCNK9 potassium channel inhibitors, primary screen, HEK293 cells, thallium flux; Potassium channel subfamily K member 9 (Homo sapiens), Q9NPC2; FluxOR thallium flux fluorescence; hits give low values; B-score at 10 µM; 310,000 compounds, 1.2% hits;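 active = ratio B-score over 3 SD below the library mean, with starting fluorescence within 5 SD of its mean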;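 also: negative B-score means less thallium flux so channel inhibition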
Starred values were filed as active, the others as inactive; i = inactive; . = not tested or not shown. Rows were chosen to be rich in hits. Some 3.7% of all compounds tested hit in one or more screens of this group.

SMILES	KCNQ1 inh	KCNK3 inh	hERG protect	KCNQ1 pot	Kir21 block	KCNK9 block
CCOC(=O)c1cnc2c(ccc3ccccc32)c1Cl	i	i	-6	i	0.01	i
COCCCC1CCN(C(=O)C2CCC(=O)N(Cc3ccccc3F)C2)CC1 (configuration not stated)	i	i	-5	i	0.72	i
CC(N=c1ccccn1C(=O)Nc1cccc(C(F)(F)F)c1)c1ccco1 (configuration not stated)	9*	i	-6	i	0.49	i
O=C1Nc2ccccc2/C1=C/c1cnc(-c2ccccc2)[nH]1	i	i	-5	i	-1.6	-6.6*
O=C(N/N=C\c1cn(-c2ccccc2)nc1-c1ccccc1)c1ccc2c(c1)OCO2	i	i	-36	i	0.14	-6.8*
Cc1ccc(C(=O)Oc2ccc(Br)cc2C(=S)N2CCOCC2)cc1	i	i	-4	i	1.4	i
NC(=O)N/N=C/c1c(O)ccc2oc3c(c12)CCCC3	i	i	-14	i	-0.39	i
Cc1ccccc1NC(=O)COc1ccccc1C	i	i	1	i	-0.26	i
Cc1cccc2c1-c1sc(C(=O)Nc3cccnc3)cc1CO2	i	i	-11	i	0.6	-7.2*
CCN(Cc1ccccc1)C(c1ccncc1)c1nnnn1C(C)(C)C (configuration not stated)	i	i	0	i	-0.25	i
Cc1cc2[nH]c(=O)c(=O)[nH]c2cc1S(=O)(=O)NCc1ccc(Cl)cc1	i	i	-6	i	1.5	i
Cc1ccc(NC(=O)C(C)OC(=O)Cc2c[nH]c3ccccc23)cc1 (configuration not stated)	i	i	-8	i	-6.6*	i
CCOc1ccc(CN(C)CC(O)COC(c2ccc(OC)cc2)c2ccc(OC)cc2)cc1 (configuration not stated)	i	i	-24	i	-7.7*	i
Cc1ccc(COC(=O)c2cccc(S(=O)(=O)N3CCCCCC3)c2)cc1	.	i	.	.	.	.
COc1cc(/C=C/C(=O)OCC(=O)NCCC2=CCCCC2)cc(OC)c1OC	.	i	.	.	.	.
Brc1ccc2ncnc(NCc3ccccc3)c2c1	i	i	-10	i	0.65	i
Cc1ccc(C(C)C)c(OCCCCN2CCNCC2)c1	i	i	-8	i	-6.1*	i
O=C1CSC(c2cccc([N+](=O)[O-])c2)N1Cc1ccccc1 (configuration not stated)	i	i	0	i	-4.5*	i
Cc1ccc(NC(=O)C2CCN(S(=O)(=O)c3ccc4c(c3)NC(=O)CO4)CC2)cc1	i	i	-6	i	-0.77	i
Cn1c(=N)n(CC(O)c2cccc3ccccc23)c2ccccc21 (configuration not stated)	i	i	-10	i	-4.4*	i
CCCCCC(=O)Nc1ccc(S(=O)(=O)Nc2nccc(C)n2)cc1	i	i	-8	i	-0.23	i
Cc1ccc(C2=N/C(=C\c3c(C)nn(-c4ccccc4)c3N3CCCC3)C(=O)O2)cc1	9*	i	-18	i	0.96	i
COc1ccc2nc(-c3ccccc3)cc(C(=O)OCC(=O)N3CC(C)OC(C)C3)c2c1 (configuration not stated)	.	i	.	.	.	.
O=C(NC1CCCCC1)C(c1cccs1)N(C(=O)Cc1c[nH]c2ccccc12)c1ccc(F)cc1 (configuration not stated)	i	i	-9	i	0.41	i
CC(=O)Nc1ccc(NC(=O)c2cccc3c2-c2ccccc2C3=O)cc1	i	i	-7	i	0.94	i
SMILES	KCNQ1 inh	KCNK3 inh	hERG protect	KCNQ1 pot	Kir21 block	KCNK9 block
COc1cccc(OC)c1C1=NC(C)(C)CO1	i	i	-4	i	0.93	i
COC(=O)c1[nH]c2ccc(Br)cc2c1NC(=O)CN1CCN(C2CCCCC2)CC1	i	i	-16	i	-4.2	i
COC(=O)COc1ccc(S(=O)(=O)Nc2ccc3c(c2)OCO3)cc1	i	i	-13	i	0.31	i
N/C(=N\OC(=O)c1ccccc1Br)c1cccc([N+](=O)[O-])c1	i	i	-7	i	2.4	-7.1*
Cc1ccc(C(=O)C(OC(=O)CNC(=O)c2ccc(Cl)cc2)c2ccccc2)cc1 (configuration not stated)	i	i	-7	i	-0.71	i
CCN1CCN(CC#CCOc2ccccc2OC)CC1	i	i	-14	i	1.2	i
CN(c1ccccc1)S(=O)(=O)c1cccc(NC(=O)CSc2nccc(=O)[nH]2)c1	.	-9.8*	.	.	.	.
Cc1ccccc1NC1=NC(=S)N(c2ccccc2)C12CCCCC2	i	i	12*	15*	0.32	i
COCCNC(=O)C(c1cccc(OC)c1)N(Cc1cccs1)C(=O)Cn1nnc2ccccc21 (configuration not stated)	i	i	-8	i	-0.29	i
O=[N+]([O-])c1ccc(Nc2ccc3ccccc3c2)nc1	i	i	5.5*	i	-0.36	i
O=C(NC(=S)Nc1ccc(N2CCCCC2)cc1)c1cccs1	i	i	-4	9*	2.5	i
CCN(CC(=O)Nc1ccc2c(c1)OCCO2)C(=O)/C=C/c1ccc([N+](=O)[O-])cc1	.	i	.	.	.	.
O=S(=O)(N1CCOCC1)n1c(Cc2ccccc2)nc2ccccc21	i	i	-10	i	-4.3*	i
O=C(O)COc1ccccc1/C=N/NC(=O)c1cccc(S(=O)(=O)N2CCOCC2)c1	i	i	5.4*	i	0.05	i
COc1ccc(CCC(C)Nc2cccc(F)c2)cc1 (configuration not stated)	i	i	-8	i	2.1	-6.6*
O=C(CNC1CCCCCC1)Nc1ccccc1N1CCCCC1	i	i	-4	i	-2.8	i
CCOC(=O)/C(=C/c1ccc(OC(=O)c2ccccc2)cc1)C(C)=O	i	i	-17	i	-9.4*	i
N=c1n(Cc2ccccc2)c2ccccc2n1CC(O)COc1ccccc1 (configuration not stated)	i	i	-23	i	-7.1*	i
O=C(CCCCCn1c(SCc2ccncc2)nc2ccccc2c1=O)NCc1ccco1	i	i	-23	i	-4.3*	i
Cc1cccc(Nc2nc(N)c([N+](=O)[O-])c(NCc3ccco3)n2)c1	6*	i	-5	i	0.02	i
Cc1ccc2nc(NC(=S)NC(=O)c3cccs3)sc2c1	i	i	10*	17*	-1.3	i
